How the values were obtained:
Hepatocyte [1] = experiment: Drug uptake in human hepatocyte at 250 uM after 24 hrs assessed per 10^6 cells; type: ADME, cell-based; details: hepatocytes
Procedure, shortened: (§1)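 Primary human hepatocytes from 3 donors were plated on collagen and recovered for ≥18 h. They were exposed for 24 h, in duplicate, to 0–250 μM drug: 3H-labelled material diluted with unlabelled compound. Total intracellular radioactivity and individual phosphates were measured in methanol extracts by SAX HPLC with radiometric detection. Results are pmol/10^6 cells, mean ± S.D.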

Hepatocyte [2] = experiment: Drug uptake in human hepatocyte at 100 uM after 24 hrs assessed per 10^6 cells; type: ADME, cell-based; details: hepatocytes; procedure, shortened: as §1
Hepatitis C virus = experiment: Antiviral activity against HCV 1b Con1 in 2209-23 cells after 72 hrs by luciferase based replicon assay; type: functional, organism-based, Hepacivirus hominis; details: genotype 1b Con 1, 2209-23, 72 h
Procedure, shortened: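 Huh7-derived 2209-23 cells carrying a bicistronic genotype 1b Con1 subgenomic HCV replicon with a Renilla luciferase reporter of RNA replication. Cells were exposed to compound for 72 h, and dose-dependent reduction of luciferase activity was measured to give IC50.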

Hepatocyte [3] = experiment: Drug uptake in human hepatocyte at 2 uM after 1 hr assessed per 10^6 cells; type: ADME, cell-based; details: hepatocytes
Procedure, shortened: (§2)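 Primary human hepatocytes from 4 donors were plated at 1.5 million cells/well on collagen and recovered for ≥18 h. They were dosed with 3H-labelled drug at 2 μM (10 μCi/ml) for 1–72 h, in duplicate, at 37°C. Cold 60% methanol extracts were run on SAX ion-exchange HPLC with radiometric detection and compared with reference standards. Results are pmol/10^6 cells, mean ± S.D.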

Hepatocyte [4] = experiment: Drug uptake in human hepatocyte at 2 uM after 6 hrs assessed per 10^6 cells; type: ADME, cell-based; details: hepatocytes; procedure, shortened: as §2
Hepatocyte [5] = experiment: Drug uptake in human hepatocyte at 2 uM after 16 hrs assessed per 10^6 cells; type: ADME, cell-based; details: hepatocytes; procedure, shortened: as §2
Hepatocyte [6] = experiment: Drug uptake in human hepatocyte at 2 uM after 24 hrs assessed per 10^6 cells; type: ADME, cell-based; details: hepatocytes
Hepatocyte [7] = experiment: Drug uptake in human hepatocyte at 2 uM after 48 hrs assessed per 10^6 cells; type: ADME, cell-based; details: hepatocytes; procedure, shortened: as §2
Hepatocyte [8] = experiment: Drug uptake in human hepatocyte at 2 uM after 72 hrs assessed per 10^6 cells; type: ADME, cell-based; details: hepatocytes; procedure, shortened: as §2
Hepatocyte [9] = experiment: Drug uptake in human hepatocyte at 2 uM after 6 hrs assessed as 4-amino-1-((2R,3R,4R,5R)-3-fluoro-4-hydroxy-5-(hydroxymethyl)-3-methyl-tetrahydrofuran-2-yl)pyrimitrin-2(1H)-one tri phosphate level per 10^6 cells; type: ADME, cell-based; details: hepatocytes; procedure, shortened: as §2
Hepatocyte [10] = experiment: Drug uptake in human hepatocyte at 2 uM after 16 hrs assessed as 4-amino-1-((2R,3R,4R,5R)-3-fluoro-4-hydroxy-5-(hydroxymethyl)-3-methyl-tetrahydrofuran-2-yl)[…]-2(1H)-one tri phosphate level per 10^6 cells; type: ADME, cell-based; details: hepatocytes; procedure, shortened: as §2
Hepatocyte [11] = experiment: Drug uptake in human hepatocyte at 2 uM after 24 hrs assessed as 4-amino-1-((2R,3R,4R,5R)-3-fluoro-4-hydroxy-5-(hydroxymethyl)-3-methyl-tetrahydrofuran-2-yl)[…]-2(1H)-one tri phosphate level per 10^6 cells; type: ADME, cell-based; details: hepatocytes; procedure, shortened: as §2
Hepatocyte [12] = experiment: Drug uptake in human hepatocyte at 2 uM after 48 hrs assessed as 4-amino-1-((2R,3R,4R,5R)-3-fluoro-4-hydroxy-5-(hydroxymethyl)-3-methyl-tetrahydrofuran-2-yl)pyrimitrin-2(1H)-one tri phosphate level per 10^6 cells; type: ADME, cell-based; details: hepatocytes; procedure, shortened: as §2
Hepatocyte [13] = experiment: Drug uptake in human hepatocyte at 2 uM after 72 hrs assessed as 4-amino-1-((2R,3R,4R,5R)-3-fluoro-4-hydroxy-5-(hydroxymethyl)-3-methyl-tetrahydrofuran-2-yl)pyrimitrin-2(1H)-one tri phosphate level per 10^6 cells; type: ADME, cell-based; details: hepatocytes; procedure, shortened: as §2
Hepatocyte [14] = experiment: Drug uptake in human hepatocyte at 2 uM after 6 hrs assessed as 1-((2R,3R,4R,5R)-3-fluoro-4-hydroxy-5-(hydroxymethyl)-3-methyl-tetrahydrofuran-2-yl)pyrimitrine-2,4(1H,3H)-trione tri phosphate level per 10^6 cells; type: ADME, cell-based; details: hepatocytes; procedure, shortened: as §2
Hepatocyte [15] = experiment: Drug uptake in human hepatocyte at 100 uM after 24 hrs assessed as 1-((2R,3R,4R,5R)-3-fluoro-4-hydroxy-5-(hydroxymethyl)-3-methyl-tetrahydrofuran-2-yl)pyrimidine-2,4(1H,3H)-dione di phosphate level per 10^6 cells; type: ADME, cell-based; details: hepatocytes; procedure, shortened: as §1
Hepatocyte [16] = experiment: Drug uptake in human hepatocyte at 250 uM after 24 hrs assessed as 1-((2R,3R,4R,5R)-3-fluoro-4-hydroxy-5-(hydroxymethyl)-3-methyl-tetrahydrofuran-2-yl)pyrimidine-2,4(1H,3H)-dione di phosphate level per 10^6 cells; type: ADME, cell-based; details: hepatocytes; procedure, shortened: as §1
Hepatocyte [17] = experiment: Drug uptake in human hepatocyte at 2 uM after 24 hrs assessed as 4-amino-1-((2R,3R,4R,5R)-3-fluoro-4-hydroxy-5-(hydroxymethyl)-3-methyl-tetrahydrofuran-2-yl)pyrimidin-2(1H)-one tri phosphate level per 10^6 cells; type: ADME, cell-based; details: hepatocytes; procedure, shortened: as §1
Hepatocyte [18] = experiment: Drug uptake in human hepatocyte at 10 uM after 24 hrs assessed as 4-amino-1-((2R,3R,4R,5R)-3-fluoro-4-hydroxy-5-(hydroxymethyl)-3-methyl-tetrahydrofuran-2-yl)pyrimidin-2(1H)-one tri phosphate level per 10^6 cells; type: ADME, cell-based; details: hepatocytes; procedure, shortened: as §1
Hepatocyte [19] = experiment: Drug uptake in human hepatocyte at 25 uM after 24 hrs assessed as 4-amino-1-((2R,3R,4R,5R)-3-fluoro-4-hydroxy-5-(hydroxymethyl)-3-methyl-tetrahydrofuran-2-yl)pyrimidin-2(1H)-one tri phosphate level per 10^6 cells; type: ADME, cell-based; details: hepatocytes; procedure, shortened: as §1
Hepatocyte [20] = experiment: Drug uptake in human hepatocyte at 50 uM after 24 hrs assessed as 4-amino-1-((2R,3R,4R,5R)-3-fluoro-4-hydroxy-5-(hydroxymethyl)-3-methyl-tetrahydrofuran-2-yl)pyrimidin-2(1H)-one tri phosphate level per 10^6 cells; type: ADME, cell-based; details: hepatocytes; procedure, shortened: as §1
Hepatocyte [21] = experiment: Drug uptake in human hepatocyte at 100 uM after 24 hrs assessed as 4-amino-1-((2R,3R,4R,5R)-3-fluoro-4-hydroxy-5-(hydroxymethyl)-3-methyl-tetrahydrofuran-2-yl)pyrimidin-2(1H)-one tri phosphate level per 10^6 cells; type: ADME, cell-based; details: hepatocytes; procedure, shortened: as §1
Hepatocyte [22] = experiment: Drug uptake in human hepatocyte at 250 uM after 24 hrs assessed as 4-amino-1-((2R,3R,4R,5R)-3-fluoro-4-hydroxy-5-(hydroxymethyl)-3-methyl-tetrahydrofuran-2-yl)pyrimidin-2(1H)-one tri phosphate level per 10^6 cells; type: ADME, cell-based; details: hepatocytes; procedure, shortened: as §1

- Drug uptake (Hepatocyte [1]): 3591.3 pmol
- Drug uptake (Hepatocyte [2]): 1529.9 pmol
- IC50 (Hepatitis C virus): 600 nM
- Drug uptake (Hepatocyte [3]): 30.4 pmol
- Drug uptake (Hepatocyte [4]): 32.9 pmol
- Drug uptake (Hepatocyte [5]): 34.4 pmol
- Drug uptake (Hepatocyte [6]): 36.4 pmol
- Drug uptake (Hepatocyte [7]): 31.9 pmol
- Drug uptake (Hepatocyte [8]): 34.6 pmol
- Drug uptake (Hepatocyte [9]): 0.6 pmol
- Drug uptake (Hepatocyte [10]): 0.7 pmol
- Drug uptake (Hepatocyte [11]): 1.1 pmol
- Drug uptake (Hepatocyte [12]): 1.3 pmol
- Drug uptake (Hepatocyte [13]): 1 pmol
- Drug uptake (Hepatocyte [14]): 0.3 pmol
- Drug uptake (Hepatocyte [15]): 34.7 pmol
- Drug uptake (Hepatocyte [16]): 40.9 pmol
- Drug uptake (Hepatocyte [17]): 1.4 pmol
- Drug uptake (Hepatocyte [18]): 5.6 pmol
- Drug uptake (Hepatocyte [19]): 11.3 pmol
- Drug uptake (Hepatocyte [20]): 18.7 pmol
- Drug uptake (Hepatocyte [21]): 34.3 pmol
- Drug uptake (Hepatocyte [22]): 40.4 pmol
Structure (SMILES): C[C@@]1(F)[C@H](O)[C@@H](CO)O[C@H]1n1ccc(N)nc1=O

— ChEMBL document CHEMBL1156500, “Characterization of the metabolic activation of hepatitis C virus nucleoside inhibitor beta-D-2'-Deoxy-2'-fluoro-2'-C-methylcytidine (PSI-6130) and identification of a novel active 5'-triphosphate species” (J Biol Chem, 2007)
